Screening data: PubChem BioAssay, Sanford-Burnham Center for Chemical Genomics
Shown are actives, neighbours in structure and some others; about 1.8% of the full set was active somewhere.
Jurkat NFkB inh: inhibitors of induced NF-kB luciferase reporter, primary screen, TCR NF-kB activation inhibitor project, cell-based, luminescence, uHTS. Jurkat, PMA/ionomycin-induced NF-kB luciferase reporter. inhibition, % at 4 µM. 0.53% of 330,000 active; in the data active = inhibition above about 50%
Lipid droplet: inhibitors of hepatocyte lipid droplet formation, primary screen, imaging, high-throughput imaging, BODIPY stain; 0.4% of 240,000 active; inhibition, % at 6.5 µM; AML12 mouse hepatocytes, oleate lipid droplets;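 active = lipid droplet intensity inhibited by at least 50%, with more than 500 cells counted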
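Material: mouse AML12 hepatocyte cell line, fixed after treatment; Timing: compound with oleate, overnight; Technique: high-content imaging of BODIPY-stained droplets and DAPI nuclei; Probe or stimulus: oleate, 100 µM final; Dosing: compound at 6.5 µM only.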
Gli-Sufu antag: Gli-Sufu pathway antagonists, primary screen, luciferase luminescence, Sufu-KO-LIGHT cells, uHTS. Sufu-KO-LIGHT fibroblasts, Gli luciferase reporter luminescence. inhibition, % at 5 µM. 0.74% of 340,000 active;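 active = inhibition above about 55%, limit read from the data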;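 also: 0% = DMSO-treated cells and 100% = wells with medium but no cells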
iPSC survival up: enhancers of single-cell hiPSC survival, primary screen, ATPlite luminescence | survival enhancement, % at 20 µM | 100% = ROCK inhibitor wells, 0% = DMSO | 0.044% of 360,000 active | AID 602274, 2012; in the data active = survival enhancement above about 18%;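 also: cells exposed to compounds for 16 hours before the ATP read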
TAG inh: inhibitors of triacylglycerol accumulation, primary screen, cell-based, uHTS, fluorescence, H9c2 | H9c2 cells, Nile Red lipid (TAG) fluorescence; cells loaded with 200 µM oleic acid | inhibition, % at 12.5 µM | 0.66% of 230,000 active | AID 651582, 2012;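 active = pattern-corrected inhibition of lipid staining of at least 50% with the nuclear-stain viability signal not falling by more than 50%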;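 also: 0% = DMSO wells and 100% = triacsin C control wells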
697 NFkB inh: inhibitors of PMA/ionomycin-induced NF-kB reporter, 697 cells, primary screen, B-cell NF-kB inhibitor project, cell-based, luminescence, uHTS. inhibition, % at 4 µM. 0.33% of 330,000 active. AID 435022, 2010. 697 B-cell NF-kB luciferase reporter, 16 h; in the data active = inhibition above about 35%
697 NFkB conf: PMA/ionomycin-induced NF-kB reporter inhibitors, 697 retest, confirmation, B-cell NF-kB inhibitor project, cell-based, luminescence, single concentration; shares compounds with 697 NFkB inh; 697 B-cell NF-kB luciferase, 16 h; inhibition, % at 4 µM; 35% of 2,000 active; in the data active = inhibition mostly above about 28%, no sharp cut-off; inactive = mostly below about 22%
The depositor's hits bear a star; i = inactive; . = no result shown.

SMILES	Jurkat NFkB inh	Lipid droplet	Gli-Sufu antag	iPSC survival up	TAG inh	697 NFkB inh	697 NFkB conf
Cc1ccc(S(=O)(=O)N2CCSCCSCCSCCSCC2)cc1	.	.	6	5	-36	.	.
CC[C@H](C)C1OC(=O)[C@@H](C)[C@@H](CC)NC(=O)[C@H](C)N(C)C(=O)C(C)(C)C(=O)C(C)NC(=O)[C@H](Cc2ccc(OC)cc2)N(C)C(=O)[C@H](C(C)C)N(C)C(=O)CNC(=O)[C@H](CC(C)C)N(C)C(=O)CNC1=O (stereo partly drawn)	.	.	.	-5	.	.	.
COc1ccc(OCc2cccc(C(=O)Nn3cc([N+](=O)[O-])cn3)c2)cc1	-11	9	-176	4	.	93*	83*
CCc1ccc(NC(=O)c2c(C(=O)Nc3ccccc3)sc3nc(C)cc(=O)n23)cc1	-2	-37	1	0	-6	17	.
CCN(CC)S(=O)(=O)c1ccc(C)c(NC(=S)N2CCN(c3ccccn3)CC2)c1	12	-15	7	1	.	-1	.
O=C(Nc1cccnc1)Nc1ccc2c(c1)OCO2	-34	1	-41	0	.	-26	.
COc1ccc(C(=O)C(CN2CCOCC2)c2ccccc2)cc1 (stereo not drawn)	26	.	14	-1	.	-62	.
N#C/C(=C\c1ccc([N+](=O)[O-])cc1)c1ccccn1	-96	6	-34	3	-3	-63	.
COc1ccccc1CNC(=O)C1CC(c2ccccc2C(F)(F)F)=NO1 (stereo not drawn)	-1	-17	30	-2	-3	-14	.
COc1ccc(C(=O)Nc2nnc(Cc3cccs3)s2)cc1OC	12	.	-8	-1	-1	36*	37*
CNc1nnc(SCC(=O)N2c3ccccc3NC(=O)CC2C)s1 (stereo not drawn)	-2	.	-3	0	2	7	.
Cc1ccc(O)c(-c2cc(C(F)(F)F)[nH]n2)c1	10	.	5	-1	.	40*	22
Cc1cccc(-n2c(SCC(=O)Nc3ncc(Cl)cc3Cl)nc3ccccc32)c1	.	-6	6	0	-5	.	.
O=C(CSCc1ccc(Cl)cc1Cl)Nc1nccs1	9	1	-28	-4	.	13	.
CCNC(=O)C1(C)CCCN1C(=O)c1cc(OC)c(OC)c(OC)c1 (stereo not drawn)	.	.	.	1	1	.	.
CCc1cccc(C)c1NC(=O)CN(C)C1=NS(=O)(=O)c2ccccc21	-9	.	-4	0	17	-16	.
O=C(CN1CCOCC1)Nc1nc2cc([N+](=O)[O-])ccc2s1	0	19	-10	-1	.	-17	.
COc1cc(OC)c2c(-c3cccc(-c4ccc(NC(C)=O)cc4)c3)cc(=O)oc2c1	.	.	37	0	21	-23	.
COc1ccc(N=Cc2c(O)c3ccccc3n2C(C)=O)cc1	-23	42	-7	-1	-31	-5	.
CC(C)COc1ccc(-c2nnc(-c3ccco3)o2)cc1	-132	1	-37	-3	.	-263	-139
CC(C#N)(NC(=O)CN1CCN(S(=O)(=O)c2ccc(Br)cc2Cl)CC1)C1CC1 (stereo not drawn)	5	.	-3	0	-9	20	.
Cc1nnc2ccc(-c3cccc(NS(=O)(=O)c4cc(F)ccc4F)c3)nn12	-12	.	14	0	8	38*	-1
CCOc1ccccc1N1CC(C(=O)Nc2cc(Cl)ccc2C)CC1=O (stereo not drawn)	10	-32	22	-1	.	17	.
O=C(Nc1ccc(/C=C/c2nc3ccccc3o2)cc1)c1cccc(C(F)(F)F)c1	-2	.	-5	-4	.	-327	-215
N#Cc1ccc(CN2CCN(C(=O)c3ccc(S(=O)(=O)NCc4ccco4)cc3)CC2)cc1	16	.	-8	-1	-1	-22	.
SMILES	Jurkat NFkB inh	Lipid droplet	Gli-Sufu antag	iPSC survival up	TAG inh	697 NFkB inh	697 NFkB conf
CC(C)CCNC(=O)CCCOc1cc(=O)n(C)c2ccccc12	-9	.	33	1	.	52*	55*
Cc1ccc2nc(NC(=O)CCCc3nc4ccccc4s3)sc2c1	-59	24	0	4	6	2	.
CCN(C[C@H]1N[C@@](CC)(C(=O)OC)[C@H]2C(=O)N(C)C(=O)[C@@H]12)S(=O)(=O)c1ccc(OC)cc1	-3	.	-2	-1	-2	-10	.
CCN(CC)c1ccc(NC(=O)C2=CCN(S(=O)(=O)c3ccc(F)cc3)CC2)c(C)c1	-6	-3	2	0	-6	1	.
Cc1ccc(C(=O)Nc2sc(C)c(-c3ccccc3)c2C(N)=O)cc1[N+](=O)[O-]	-20	1	66*	-4	34	-415	-99
O=C(O)C1CCN(C(=O)COc2ccc3c4c(c(=O)oc3c2)CCCC4)CC1	1	8	-1	3	.	38*	13
COc1cccc(CNC(=O)[C@@H]2CCCN2C(=O)[C@H]2CCCCN2C(=O)c2cccc3ccccc23)c1	.	.	.	0	.	.	.
CC(OC(=O)c1ccc2c(=O)n3c(nc2c1)CCC3)C(N)=O (stereo not drawn)	2	-7	-3	-1	-3	13	.
O=C(Nc1cc(C(=O)N2CCCC2)ccc1N1CCCC1)c1ccccc1F	11	0	4	0	.	44*	-5
O=C(NCCC1CCCCN1S(=O)(=O)c1ccc(Cl)cc1)C(=O)NCCN1CCOCC1 (stereo not drawn)	1	.	-6	0	5	23	.
Cc1ncc(N=Nc2ccccc2Cl)c(-c2ccccc2)n1	13	.	-2	3	18	3	.
Cc1sc2nc(CSC(C)C(=O)Nc3ccc(Cl)cn3)[nH]c(=O)c2c1C (stereo not drawn)	6	.	-3	0	14	23	.
COc1ccc(C2(C)NC(=O)N(CC(=O)Nc3ccc4c(c3)OCO4)C2=O)cc1OC (stereo not drawn)	15	.	2	4	15	3	.
O=C(NC(c1ccc(F)cc1)c1ccc2ccccc2n1)C1CCN(CCOc2ccc(Cl)cc2)CC1 (stereo not drawn)	.	.	.	-2	-7	.	.
Cc1ccc(C(=O)N2CCCC(c3ccc(Cl)cc3)=N2)cc1	-2	15	7	-1	-3	42*	39*
Cc1cc2c(cc1C)C(c1ccccc1Br)CC(=O)N2 (stereo not drawn)	17	2	6	-1	8	4	.
O=[N+]([O-])c1ccc(NC(=S)N/C(=N/CS(=O)(=O)c2ccccc2)c2ccccc2)cc1	-9	.	-4	-5	-3	-34	.
CC(=O)Nc1ccc(S(=O)(=O)N2CCC(c3nc4ccc(C)cc4[nH]3)CC2)cc1	13	.	6	-1	.	38*	15
O=C(Nc1ncccc1O)c1ccc2c(c1)OCO2	-37	.	-33	0	-6	-130	.
